L major viab: Leishmania major promastigote growth inhibition, primary screen | Leishmania major promastigotes, resazurin fluorescence viability | inhibition, % at 10 µM | hit rate 9% among 200,000 | AID 1063, 2008;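 note: promastigotes grown with compound for 44 hours at 28 °C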
Diaph act CS: compounds boosting diaphorase resazurin reduction – biochemical, uHTS, resorufin fluorescence, counter-screen for diaphorase-coupled primary assays, primary screen; hit rate 0.005% among 190,000; Diaphorase/resazurin coupled assay, 16 min; active compounds read high; 1 = vehicle wells, 0 = NADH-free wells; activation factor at 20 µM; AID 1229, 2008;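 active = diaphorase activity raised at least twofold by the compound at 20 µM; inactive = activation factor below 2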
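Material: Purified diaphorase enzyme from Clostridium kluyveri | Buffer or medium: 50 mM HEPES pH 7.4 with 4.542 mM MgCl2, 0.005% Tween 20 | Times: 16 min enzyme reaction, ambient temperature | Signal: Red resorufin fluorescence at 544/590 nm excitation/emission | Measure: Increased resorufin signal from activators or reducing compounds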
Redox H2O2 prof: compounds producing H2O2 with reducing agent – biochemical, NIH compound library profiling, artefact control for MLSCN library redox annotation, primary screen. DTT-dependent redox cycling H2O2, phenol red/HRP absorbance; 100% = 100 µM peroxide control, 0% = buffer. activation, % at 10 µM. hit rate 0.03% among 200,000;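 active = activation of at least 50% relative to the plate's high and low controls in the primary single-dose screen; inactive = activation below 50%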;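 note: compound incubated with DTT at 0.8 mM final as the reducing agent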
Diaphorase inh: diaphorase inhibitors and chemical oxidizers, primary screen, counter-screen for diaphorase-coupled primary assays, biochemical, uHTS, resorufin fluorescence. diaphorase resazurin-to-resorufin fluorescence, NADH, 16 min; bacterial (C. kluyveri) enzyme, not human. inhibition, % at 20 µM. hit rate 0.69% among 190,000;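 active = primary screen inhibition at 20 µM above a set limit, cut at about 50% in these data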;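 note: plate controls were DMSO with full reaction for no effect and wells lacking NADH for full effect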
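Assay system – diaphorase enzyme from Clostridium kluyveri · Amount – diaphorase 0.14 U/mL (working solution) · Times – reaction incubation of 16 min at room temperature · Controls – No-NADH positive control and DMSO neutral control · Signal – resorufin fluorescence 544/590 nm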
PfG6PD inh: PfG6PD enzyme inhibitors, primary screen, biochemical, fluorescence intensity, uHTS | inhibition, % at 20 µM | hit rate 0.78% among 350,000 | AID 504690, 2011 | PfGluPho enzyme, NADPH resazurin-diaphorase fluorescence | glucose-6-phosphate dehydrogenase-6-phosphogluconolactonase (Plasmodium falciparum 3D7);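 active = inhibition reaching at least a set limit at 20 µM in the primary screen, cut at about 59% in these data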;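 note: 0% = DMSO wells with substrate and 100% = DMSO wells lacking glucose-6-phosphate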
G6PDH counter: L. mesenteroides G6PDH inhibitors, counter-screen for G6PDH-coupled screening assays, biochemical, Leuconostoc mesenteroides enzyme; inhibition, % at 5 µM; hit rate 0.12% among 200,000; Purified L. mesenteroides G6PDH, diaphorase/resazurin coupled fluorescence, 45 min
* hit, by the source's call; . = not tested or not shown. This excerpt belongs to a sample that is enriched for hits. Cut-off read from the data, not from the text of the source, unless noted: active = inhibition above about 50%; inactive = the rest.

SMILES	L major viab	Diaph act CS	Redox H2O2 prof	Diaphorase inh	PfG6PD inh	G6PDH counter
O=c1[nH]c(CN2CCCCC2)ccc1O	.	.	.	.	45	.
COc1cc(/C=N/n2c(C3CCCCC3)n[nH]c2=S)ccc1O	.	.	.	.	22	.
COc1ccccc1N/C(=N/c1nc(C)cc(C)n1)NC(C)=O	61*	1	0	-3	.	2
O=C(C1=C[C@@H](c2csc3ccccc23)C[C@@H](OCc2ccc(CO)cc2)O1)N1CCN(Cc2ccccc2)CC1	51*	0.7	1	26	21	13
COc1ccc2nc(SCC(=O)Nc3nccs3)[nH]c2c1	-2	0.8	1	16	9	-3
O=C(NCc1ccco1)C1CCN(Cc2ccc(F)cc2)CC1	91*	0.9	0	11	7	0
CN(C)/N=C/C=C1\CCC/C(=C\c2ccc(F)c(F)c2)C1=O	97*	0.8	0	19	6	16
CNC(=S)N1N=C(c2ccc(C)cc2)CC1c1ccc(OC)cc1 (stereo not given)	97*	0.8	0	18	6	3
Cn1ncc(Cl)c1C(=O)NNC(=O)Nc1cccc2ccccc12	.	.	.	.	-3	.
CCN(CC)S(=O)(=O)c1cccc(-c2n[nH]c(=S)n2Cc2ccccc2)c1	100*	0.9	0	14	13	-1
Cc1ccc(-n2c3nc(=O)[nH]c(=O)c-3cc3cc([N+](=O)[O-])ccc32)cc1C	94*	0.1	0	91*	43	-34
Cc1cc(-n2c(C)cc(C(=O)COc3cccnc3[N+](=O)[O-])c2C)no1	.	.	.	.	6	.
CCOC(=O)c1nnn(-c2nonc2N)c1-c1ccc(F)cc1	-2	0.9	0	10	4	6
CCc1ccccc1Nc1nc2ccccc2n1CC	72*	1	0	4	-4	3
Cc1ccc(NC(=S)NC2CCN(Cc3ccccc3)CC2)cc1C	94*	0.9	-1	13	4	1
Cc1cccc(NC(=S)N/N=C2\CC(C)(C)Oc3ccc(O)cc32)c1	39	0.7	1	28	20	-16
COCCNCCCCOc1ccccc1-c1ccccc1	52*	0.9	-1	11	-7	10
CCOc1ccc2nc(N3CCC(C(=O)N4CCN(C(=O)c5ccco5)CC4)CC3)sc2c1	3	0.8	-1	17	2	-59
CC(=O)N1CCN(C(=O)CSc2nc3c(cnn3-c3ccccc3)c(=O)[nH]2)CC1	9	0.9	0	11	-24	3
CCOc1ccc(S(=O)(=O)Nc2cc(S(=O)(=O)N(CC)CC)ccc2N2CCCC2)cc1	95*	1	0	5	-1	8
Cc1cc(-c2ccc(/C=N/n3cnnc3)o2)ccc1Cl	65*	1	0	-2	7	7
CSc1nc(C)cc(C)c1C#N	-4	1	2	5	0	3
CCc1c(C)[nH]c2nc3ccccc3n2c1=O	94*	0.9	0	9	-13	7
Cc1ccc(-n2cc(CNCCCn3cccn3)c(-c3cccc(C)c3)n2)cc1	.	.	.	.	9	.
CCN(CC)S(=O)(=O)c1ccc(N2CCN(c3cccc(OC)c3)CC2)c([N+](=O)[O-])c1	100*	0.9	1	15	2	6
Cc1ccc(-c2nn(-c3cc(N4CCNCC4)ccc3[N+](=O)[O-])c(=O)c3ccccc23)cc1	101*	1.6	-1	-58	14	-3

From PubChem BioAssay
